Assays:
Plasmodium falciparum [1] = test: Ratio of IC50 for trophozoite stage of Plasmodium falciparum 3D7 infected in RBC after 5 hrs in presence of 5 uM ALLN to IC50 for trophozoite stage of Plasmodium falciparum 3D7 infected in RBC after 5 hrs in absence of ALLN; assay type: functional
How it was run: (§1)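 Trophozoite-stage parasites pulsed 5 h with compound, with or without ALLN (0.2 or 5 μM). Drug and ALLN then removed; culture continued a further 43 h before survival was assessed. Antagonism expressed as the ratio of IC50 with ALLN to IC50 without ALLN.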

Plasmodium falciparum [2] = test: Ratio of IC50 for trophozoite stage of Plasmodium falciparum 3D7 infected in RBC after 5 hrs in presence of 0.2 uM ALLN to IC50 for trophozoite stage of Plasmodium falciparum 3D7 infected in RBC after 5 hrs in absence of ALLN; assay type: functional; how it was run: as §1
Plasmodium falciparum [3] = test: Antimalarial activity against trophozoite stage of Plasmodium falciparum 3D7 infected in RBC assessed as growth inhibition after 5 hrs by SYBR Green-I fluorescence assay; assay type: functional, organism-based; conditions: 3D7, 5 h
How it was run: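 Trophozoite-stage parasites pulsed with compound for 5 h. Drug then washed out and parasites cultured a further 43 h before survival was assessed.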

Plasmodium falciparum [4] = test: Antimalarial activity against Plasmodium falciparum 3D7 infected in RBC assessed as growth inhibition after 48 hrs by SYBR Green-I fluorescence assay; assay type: functional, organism-based; conditions: 3D7, 48 h
How it was run: (§2)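 Parasite-infected red cells exposed to compound for 48 h; growth read by SYBR Green-I fluorescence; IC50 derived. Where a ± is given, it is the standard deviation of three individual experiments.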

Plasmodium falciparum [5] = test: Ratio of IC50 for trophozoite stage of Plasmodium falciparum 3D7 infected in RBC after 5 hrs to IC50 for Plasmodium falciparum 3D7 infected in RBC after 48 hrs; assay type: functional
Plasmodium falciparum [6] = test: Antimalarial activity against mid to late trophozoite stage of Plasmodium falciparum 3D7 infected in RBC assessed as abnormal mitochondria at 0.0002 uM after 0.5 hrs by MitoTracker Red CMXRos-based fluorescence microscopic analysis relative to untreated control; assay type: functional
Plasmodium falciparum [7] = test: Antimalarial activity against mid to late trophozoite stage of Plasmodium falciparum 3D7 infected in RBC assessed as abnormal mitochondria at 0.001 uM after 0.5 hrs by MitoTracker Red CMXRos-based fluorescence microscopic analysis relative to untreated control; assay type: functional
Plasmodium falciparum [8] = test: Antimalarial activity against mid to late trophozoite stage of Plasmodium falciparum 3D7 infected in RBC assessed as nonviable parasite at 0.0002 uM after 0.5 hrs by SYTO 61 staining-based flow cytometric analysis relative to untreated control; assay type: functional
Plasmodium falciparum [9] = test: Antimalarial activity against mid to late trophozoite stage of Plasmodium falciparum 3D7 infected in RBC assessed as nonviable parasite at 0.001 uM after 0.5 hrs by SYTO 61 staining-based flow cytometric analysis relative to untreated control; assay type: functional
Plasmodium falciparum [10] = test: Antimalarial activity against Plasmodium falciparum K1 infected in RBC assessed as growth inhibition after 48 hrs by SYBR Green-I fluorescence assay; assay type: functional, organism-based; conditions: K1, 48 h; how it was run: as §2
Plasmodium falciparum [11] = test: Resistant index, ratio of IC50 for Plasmodium falciparum K1 to IC50 for Plasmodium falciparum 3D7; assay type: functional
How it was run: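 Ratio of K1 to 3D7 IC50 values. Each IC50 comes from a 48 h drug exposure of the P. falciparum strain, with growth read by SYBR Green-I fluorescence. Where spread is given, it is the standard deviation of three individual experiments.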

[12] = Selectivity index, ratio of IC50 for HEK293 cells to IC50 for Plasmodium falciparum 3D7 after 72 hrs; assay type: toxicity, cell-based; conditions: human, read-out: Ratio IC50
How it was run: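 Parasite (3D7) viability assay and HEK293 viability assay, each with a 72 h exposure. Index taken as the ratio of the IC50 values, HEK293 over 3D7.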

[13] = Inhibition of beta-hematin formation after 24 hrs by spectrophotometric analysis in presence of nonidet P40; assay type: functional
Plasmodium falciparum [14] = test: Antimalarial activity against mid to late trophozoite stage of Plasmodium falciparum 3D7 infected in RBC assessed as nonviable parasite at 5 uM after 0.5 hrs by SYTO 61 staining-based flow cytometric analysis relative to untreated control; assay type: functional
Plasmodium falciparum [15] = test: Antimalarial activity against mid to late trophozoite stage of Plasmodium falciparum 3D7 infected in RBC assessed as nonviable parasite at 15 uM after 0.5 hrs by SYTO 61 staining-based flow cytometric analysis relative to untreated control; assay type: functional
Plasmodium falciparum [16] = test: Gametocytocidal activity against synchronous stage 4 to 5 of transgenic Plasmodium falciparum NF54 gametocyte harboring pfs16 promoter assessed as parasite viability after 72 hrs by MitoTracker Red CMXRos-based assay; assay type: functional, organism-based; conditions: NF54, 72 h
Plasmodium falciparum [17] = test: Gametocytocidal activity against synchronous stage 1 to 3 of transgenic Plasmodium falciparum NF54 gametocyte harboring pfs16 promoter assessed as parasite viability after 72 hrs by luciferase reporter gene assay; assay type: functional, organism-based; conditions: NF54, 72 h
Plasmodium falciparum [18] = test: Antimalarial activity against mid to late trophozoite stage of Plasmodium falciparum 3D7 infected in RBC assessed as abnormal mitochondria at 5 uM after 0.5 hrs by MitoTracker Red CMXRos-based fluorescence microscopic analysis relative to untreated control; assay type: functional
Plasmodium falciparum [19] = test: Antimalarial activity against mid to late trophozoite stage of Plasmodium falciparum 3D7 infected in RBC assessed as abnormal mitochondria at 0.56 uM after 0.5 hrs by MitoTracker Red CMXRos-based fluorescence microscopic analysis relative to untreated control; assay type: functional
Plasmodium falciparum [20] = test: Antimalarial activity against mid to late trophozoite stage of Plasmodium falciparum 3D7 infected in RBC assessed as abnormal mitochondria at 1.7 uM after 0.5 hrs by MitoTracker Red CMXRos-based fluorescence microscopic analysis relative to untreated control; assay type: functional
Plasmodium falciparum [21] = test: Antimalarial activity against mid to late trophozoite stage of Plasmodium falciparum 3D7 infected in RBC assessed as abnormal mitochondria at 15 uM after 0.5 hrs by MitoTracker Red CMXRos-based fluorescence microscopic analysis relative to untreated control; assay type: functional
Plasmodium falciparum [22] = test: Antimalarial activity against mid to late trophozoite stage of Plasmodium falciparum 3D7 infected in RBC assessed as nonviable parasite at 0.56 uM after 0.5 hrs by SYTO 61 staining-based flow cytometric analysis relative to untreated control; assay type: functional
Plasmodium falciparum [23] = test: Antimalarial activity against mid to late trophozoite stage of Plasmodium falciparum 3D7 infected in RBC assessed as nonviable parasite at 1.7 uM after 0.5 hrs by SYTO 61 staining-based flow cytometric analysis relative to untreated control; assay type: functional
Plasmodium falciparum [24] = test: Gametocytocidal activity against asexual stage of transgenic Plasmodium falciparum NF54 gametocyte harboring pfs16 promoter assessed as parasite viability after 72 hrs by luciferase reporter gene assay; assay type: functional, organism-based; conditions: NF54, 72 h
Plasmodium falciparum [25] = test: Antimalarial activity against mid to late trophozoite stage of Plasmodium falciparum 3D7 infected in RBC assessed as abnormal mitochondria at 0.6 uM after 0.5 hrs by MitoTracker Red CMXRos-based fluorescence microscopic analysis relative to untreated control; assay type: functional
Plasmodium falciparum [26] = test: Antimalarial activity against mid to late trophozoite stage of Plasmodium falciparum 3D7 infected in RBC assessed as abnormal mitochondria at 3 uM after 0.5 hrs by MitoTracker Red CMXRos-based fluorescence microscopic analysis relative to untreated control; assay type: functional
Plasmodium falciparum [27] = test: Antimalarial activity against mid to late trophozoite stage of Plasmodium falciparum 3D7 infected in RBC assessed as nonviable parasite at 0.6 uM after 0.5 hrs by SYTO 61 staining-based flow cytometric analysis relative to untreated control; assay type: functional
Plasmodium falciparum [28] = test: Antimalarial activity against mid to late trophozoite stage of Plasmodium falciparum 3D7 infected in RBC assessed as nonviable parasite at 3 uM after 0.5 hrs by SYTO 61 staining-based flow cytometric analysis relative to untreated control; assay type: functional
Plasmodium falciparum [29] = test: Antimalarial activity against mid to late trophozoite stage of Plasmodium falciparum 3D7 infected in RBC assessed as abnormal mitochondria at 20 uM after 0.5 hrs by MitoTracker Red CMXRos-based fluorescence microscopic analysis relative to untreated control; assay type: functional

Compound	Ratio IC50 (Plasmodium falciparum [1])	Ratio IC50 (Plasmodium falciparum [2])	IC50 (Plasmodium falciparum [3]) [µM]	IC50 (Plasmodium falciparum [4]) [µM]	Ratio IC50 (Plasmodium falciparum [5])	IC50 (Plasmodium falciparum [10]) [µM]	Ratio IC50 (Plasmodium falciparum [11])	selectivity ratio at 72 h [12]	IC50 [13] [µM]	other results
CC1(C)N=C(N)N=C(N)N1OCCCOc1cc(Cl)c(Cl)cc1Cl	0.7	0.7	0.0004	0.00046	0.9					Activity (Plasmodium falciparum [6]): 3%; Activity (Plasmodium falciparum [7]): 3%; Activity (Plasmodium falciparum [8]): 40%; Activity (Plasmodium falciparum [9]): 73%
Cc1cc(N)c2ccccc2[n+]1C				> 4		> 5				
C[n+]1c(/C=C/c2c[nH]c3cc(F)ccc23)cc(N)c2ccccc21.[I-]				0.29		0.14	0.3	4		
C[n+]1c(/C=C/c2c[nH]c3ncccc23)cc(N)c2ccccc21.[I-]				0.4		0.25	0.3	4		
C[n+]1c(/C=C/c2n[nH]c3ccccc23)cc(N)c2ccccc21.[I-]				0.7		0.23	0.3	107	1500	
C[n+]1c(/C=C/c2c[nH]c3ccccc23)cc(N)c2ccc(Cl)cc21				0.4		0.19		2	300	
CCCC[n+]1c(/C=C/c2c[nH]c3ccccc23)cc(N)c2ccccc21				0.45		0.44		4		
Nc1cc(/C=C/c2n[nH]c3ccccc23)nc2ccccc12				0.14		0.4	2	164		
CCN(CC)CCCC(C)Nc1cc(/C=C/c2c[nH]c3ccccc23)nc2ccccc12 (stereo not given)	2.6	1.6	0.17	0.1	1.7	0.33	3	87	1100	
Nc1cc(CCc2c[nH]c3ccccc23)nc2ccccc12				0.9		2.2		67		
Cc1[nH]c2ccccc2c1/C=C/c1cc(N)c2ccccc2[n+]1C.[I-]	1.7	1	0.73	0.17	4.3	0.23	1.3	18	220	Activity (Plasmodium falciparum [14]): 66%; Activity (Plasmodium falciparum [15]): 86%; IC50 (Plasmodium falciparum [16]): 1.9 µM; IC50 (Plasmodium falciparum [17]): 0.35 µM; Activity (Plasmodium falciparum [18]): 97%; Activity (Plasmodium falciparum [19]): 43%; Activity (Plasmodium falciparum [20]): 86%; Activity (Plasmodium falciparum [21]): 99%; Activity (Plasmodium falciparum [22]): 18%; Activity (Plasmodium falciparum [23]): 42%
C[n+]1c(/C=C/c2c[nH]c3ccccc23)cc(N)c2ccccc21.[I-]	3	1.5	1	0.2	5	0.12	0.6	35	1400	Activity (Plasmodium falciparum [15]): 81%; IC50 (Plasmodium falciparum [16]): 4 µM; IC50 (Plasmodium falciparum [17]): 0.3 µM; IC50 (Plasmodium falciparum [24]): 0.1 µM; Activity (Plasmodium falciparum [25]): 18%; Activity (Plasmodium falciparum [26]): 91%; Activity (Plasmodium falciparum [21]): 100%; Activity (Plasmodium falciparum [27]): 8%; Activity (Plasmodium falciparum [28]): 73%
CNc1cc(/C=C/c2c(C)[nH]c3ccccc23)[n+](C)c2ccccc12				1.4		1.6		16		
C[C@H]1[C@H](OC(=O)CCC(=O)O)O[C@@H]2O[C@@]3(C)CC[C@H]4[C@H](C)CC[C@@H]1[C@@]24OO3 [ARTESUNATE]										IC50 (Plasmodium falciparum [16]): 0.008 µM
N#CC(C#N)=NNc1cccc(Cl)c1 [CARBONYL CYANIDE M-CHLOROPHENYLHYDRAZONE]										Activity (Plasmodium falciparum [29]): 74%
CN(C)c1ccc2nc3ccc(N(C)C)cc3[s+]c2c1.[Cl-] [METHYLENE BLUE ANHYDROUS]	3.2	2.1	0.03	0.02	1.5	0.008				

From ChEMBL document CHEMBL2417386, “Novel conjugated quinoline-indoles compromise Plasmodium falciparum mitochondrial function and show promising antimalarial activity” (J Med Chem, 2013)
